Test results taken from ChEMBL document CHEMBL1135463 (J Med Chem, 2002).
≈ marks a conversion by molar mass, not a printed value. One block for each compound: values may come before it.

Columns and labels:
Neisseria gonorrhoeae = experiment: The minimum inhibitory concentration (MIC) that inhibits all visible growth of the Neisseria gonorrhoeae (bacteria); assay type: functional
How it was run: (§1)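 Broth microdilution following NCCLS reference methods (M7-A4 for aerobic bacteria, the yeast broth dilution standard for fungi). MIC is the lowest compound concentration giving optically clear wells, with no visible growth of the test organism.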

MCF7 = experiment: Cell growth inhibition of breast MCF-7 cells, expressed as 50% reduction in the net protein increase; assay type: functional; conditions: Homo sapiens
Streptococcus pneumoniae = experiment: The minimum inhibitory concentration (MIC) that inhibits all visible growth of the Streptococcus pneumoniae (bacteria); assay type: functional; how it was run: as §1
Staphylococcus aureus = experiment: The minimum inhibitory concentration (MIC) that inhibits all visible growth of the Staphylococcus aureus (bacteria); assay type: functional; how it was run: as §1
Cryptococcus neoformans = experiment: Minimum inhibitory concentration (MIC) that inhibits all visible growth of the Cryptococcus neoformans (fungus).; assay type: functional; how it was run: as §1
[1] = In vitro growth inhibition of NCI-H460 (human non-small cell lung carcinoma) cell line.; assay type: functional
P388 [2] = experiment: In vitro inhibition of P388 (murine leukemia) cell proliferation.; assay type: functional; conditions: Mus musculus, read-out: ED50 (the source's name)
Micrococcus luteus = experiment: the minimum inhibitory concentration (MIC) that inhibits all visible growth of the Micrococcus luteus (bacteria); assay type: functional; how it was run: as §1
SF-268 [3] = experiment: In vitro growth inhibition of central nervous system SF-268 cell line.; assay type: functional; conditions: Homo sapiens
DU-145 [4] = experiment: In vitro growth inhibition of DU-145 (human prostate carcinoma) cell line.; assay type: functional
KM-20L2 [5] = experiment: In vitro growth inhibition of KM20L2 cell line.; assay type: functional; conditions: Homo sapiens
Candida albicans = experiment: The minimum inhibitory concentration (MIC) that inhibits all visible growth of the Candida albicans (fungus); assay type: functional; how it was run: as §1
Tubulin [6] = target: T1, Tubulin (Bos taurus, UniProt Q6B856+Q862L2+Q862F3); experiment: (§2) Inhibition of tubulin polymerization reported as IC50; assay type: functional
BXPC-3 [7] = experiment: In vitro growth inhibition of BXPC-3 (human pancreatic adenocarcinoma) cell line.; assay type: functional
Enterococcus faecalis = experiment: the minimum inhibitory concentration (MIC) that inhibits all visible growth of the Enterococcus faecalis (bacteria); assay type: functional; how it was run: as §1
Tubulin (Bos taurus) [8] = target: T2, Tubulin (Bos taurus) (UniProt Q6B856+Q862L2+Q862F3); experiment: Inhibition of radiolabeled [3H]colchicine binding to tubulin at a concentration of 5 uM of the compound; assay type: protein assay
How it was run: (§3)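 [3H]colchicine 5.0 µM incubated with tubulin 1.0 µM plus inhibitor at the stated level, 10 min at 37 °C, then colchicine binding measured. Reported as percent inhibition.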

BXPC-3 [9] = experiment: Cell growth inhibition against pancreatic BXPC-3 cells, 50% reduction in the net protein increase; assay type: functional; conditions: Homo sapiens
How it was run: (§4)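 Human tumour lines kept in 5% FBS/RPMI-1640, plated and incubated 24 h before compound dilutions were added. Exposure 48 h, then TCA fixation, washing and sulforhodamine B staining, with optical density read on a plate reader. GI50 is the concentration giving a 50% reduction in net protein increase, calculated from the OD data.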

NCI-H460 = experiment: Cell growth inhibition of lung-NSC NCI-H460 cells, expressed as 50% reduction in the net protein increase; assay type: functional; conditions: Homo sapiens; how it was run: as §4
P388 [10] = experiment: Evaluated for cell growth inhibition of the mouse leukemia P388 cells in 10% horse serum/Fisher media; assay type: functional; conditions: read-out: ED50 (the source's name)
How it was run: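 Murine P388 leukaemia cells grown in 10% horse serum/Fisher medium, incubated 24 h, then compound dilutions added. After 48 h, cells counted on a Coulter Z1 particle counter and the ED50 for growth inhibition calculated.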

Tubulin (Bos taurus) [11] = target: T2, Tubulin (Bos taurus); experiment: Inhibition of radiolabeled [3H]colchicine binding to tubulin at a concentration of 2 uM of the compound; assay type: protein assay; how it was run: as §3
Tubulin [12] = target: T1, Tubulin; experiment: as §2; assay type: functional; remark: listed apart in the source
How it was run: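 Tubulin at 10 µM with a range of drug concentrations. Extent of assembly read after 20 min at 30 °C. IC50 taken from the concentration needed to halve assembly.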

SF-268 [13] = experiment: Cell growth inhibition of central nervous system (CNS) SF-268 cells, expressed as 50% reduction in the net protein increase; assay type: functional; conditions: Homo sapiens; how it was run: as §4
DU-145 [14] = experiment: Cell growth inhibition of prostate DU-145 cells, expressed as 50% reduction in the net protein increase; assay type: functional; conditions: Homo sapiens; how it was run: as §4
SF-268 (Homo sapiens) = experiment: The concentration causing 50% reduction in the net protein increase (cell growth inhibition, GI50) against central nervous system (CNS) SF-268 cells
KM-20L2 [15] = experiment: Cell growth inhibition of colon KM20L2 cells, expressed as 50% reduction in the net protein increase; assay type: functional; conditions: Homo sapiens; how it was run: as §4

MIC (Neisseria gonorrhoeae): 8 µg/mL (≈ 31.2 µM)
GI50 (MCF7): 3 µg/mL (≈ 11.7 µM)
MIC (Streptococcus pneumoniae): 16 µg/mL (≈ 62.4 µM)
MIC (Staphylococcus aureus): 32 µg/mL (≈ 125 µM)
MIC (Cryptococcus neoformans): 16 µg/mL (≈ 62.4 µM)
EC50 (P388 [2]): 2.95 µg/mL (≈ 11.5 µM)
MIC (Micrococcus luteus): 8 µg/mL (≈ 31.2 µM)
GI50 (DU-145 [4]): 2.3 µg/mL (≈ 8.97 µM)
MIC (Candida albicans): 64 µg/mL (≈ 250 µM)
IC50 (Tubulin [6]): 29000 nM
GI50 (BXPC-3 [7]): 12.6 µg/mL (≈ 49.2 µM)
MIC (Enterococcus faecalis): 32 µg/mL (≈ 125 µM)
SMILES: COc1cc(/C=C\c2ccc(O)cc2)cc(OC)c1
GI50 [1]: 2.8 µg/mL (≈ 10.9 µM)
GI50 (SF-268 [3]): 2.2 µg/mL (≈ 8.58 µM)
GI50 (KM-20L2 [5]): 11.9 µg/mL (≈ 46.4 µM)

GI50 (MCF7): 14.8 µg/mL (≈ 64.8 µM)
EC50 (P388 [2]): 24.4 µg/mL (≈ 107 µM)
GI50 (DU-145 [4]): 10.2 µg/mL (≈ 44.7 µM)
GI50 (BXPC-3 [7]): 15.5 µg/mL (≈ 67.9 µM)
SMILES: Oc1ccc(/C=C\c2cc(O)cc(O)c2)cc1 [CIS-RESVERATROL]
GI50 [1]: 13.2 µg/mL (≈ 57.8 µM)
GI50 (SF-268 [3]): 5 µg/mL (≈ 21.9 µM)
GI50 (KM-20L2 [5]): 22 µg/mL (≈ 96.4 µM)

GI50 (MCF7): 2.3 µg/mL (≈ 8.97 µM)
EC50 (P388 [2]): 4.87 µg/mL (≈ 19 µM)
GI50 (DU-145 [4]): 2.7 µg/mL (≈ 10.5 µM)
GI50 (BXPC-3 [7]): 6.5 µg/mL (≈ 25.4 µM)
SMILES: COc1cc(/C=C/c2ccc(O)cc2)cc(OC)c1 [PTEROSTILBENE]
GI50 [1]: 2.7 µg/mL (≈ 10.5 µM)
GI50 (KM-20L2 [5]): 3.4 µg/mL (≈ 13.3 µM)
GI50 (SF-268 (Homo sapiens)): 4.3 µg/mL (≈ 16.8 µM)

The next lines start with the compound.

SMILES: COc1ccc(/C=C/c2cc(O)cc(O)c2)cc1 [RESVERATROL 4'-METHYL ETHER]
GI50 (MCF7): 3.4 µg/mL (≈ 14 µM)
GI50 [1]: 6.8 µg/mL (≈ 28.1 µM)
EC50 (P388 [2]): 28.9 µg/mL (≈ 119 µM)
GI50 (SF-268 [3]): 3.1 µg/mL (≈ 12.8 µM)
GI50 (DU-145 [4]): 2.7 µg/mL (≈ 11.1 µM)
GI50 (KM-20L2 [5]): 3.8 µg/mL (≈ 15.7 µM)
GI50 (BXPC-3 [7]): 6.3 µg/mL (≈ 26 µM)

SMILES: COc1ccc(/C=C\c2cc(OC)cc(OC)c2)cc1 [8Z-3,4',5-TRIMETHOXYSTILBENE]
inhibition (Tubulin (Bos taurus) [8]): 95%
GI50 (BXPC-3 [9]): 0.0034 µg/mL (≈ 0.0126 µM)
GI50 (NCI-H460): 0.0028 µg/mL (≈ 0.0104 µM)
EC50 (P388 [10]): 0.0262 µg/mL (≈ 0.0969 µM)
inhibition (Tubulin (Bos taurus) [11]): 88%
IC50 (Tubulin [12]): 1800 nM
GI50 (SF-268 [13]): 0.0044 µg/mL (≈ 0.0163 µM)
GI50 (DU-145 [14]): 0.0054 µg/mL (≈ 0.02 µM)

SMILES: COc1ccc(C(=O)c2cc(OC)c(OC)c(OC)c2)cc1O [PHENSTATIN]
inhibition (Tubulin (Bos taurus) [8]): 85%
GI50 (NCI-H460): 0.0057 µg/mL (≈ 0.0179 µM)
EC50 (P388 [10]): 0.0033 µg/mL (≈ 0.0104 µM)
inhibition (Tubulin (Bos taurus) [11]): 73%
IC50 (Tubulin [12]): 1100 nM
GI50 (SF-268 [13]): 0.052 µg/mL (≈ 0.163 µM)
GI50 (KM-20L2 [15]): 0.04 µg/mL (≈ 0.126 µM)
